Measured values pooled from the literature.
Lines come from different studies, so protocols differ. In brackets after ≈: the same amount, converted by molar mass.
Organism: Streptococcus pneumoniae
Effect on: microbial growth

CN(C)[C@@H]1C(O)=C(C(N)=O)C(=O)[C@@]2(O)C(O)=C3C(=O)c4c(cc5cc(N)ccc5c4O)C[C@H]3C[C@@H]12  MIC (broth dilution; ATCC49619): 1 µg/mL (≈ 2.09 µM)
O=C1NC(=S)N/C1=C\c1ccc(-c2ccc(N(c3ccccc3)c3ccccc3)cc2)cc1  MIC (broth dilution; ATCC49619): > 1000 µg/mL
CN(C)c1ccc(O)c2c1C[C@H]1C[C@H]3[C@H](N(C)C)C(O)=C(C(N)=O)C(=O)[C@@]3(O)C(O)=C1C2=O  MIC (157E): < 0.06 µg/mL
O=C(O)CN1C(=O)/C(=C/c2c3ccccc3c(-c3ccc(N(c4ccccc4)c4ccccc4)cc3)c3ccccc23)NC1=S  MIC (broth dilution; ATCC49619): > 1000 µg/mL
COc1cc(Cc2cnc(N)nc2N)cc(OC)c1OC  MIC (broth dilution; 24 h): 0.25 µg/mL (≈ 0.861 µM)
N=C(N)NN=Cc1ccc(OC/C=C\COc2ccc(C=NNC(=N)N)cc2)cc1  MIC (D39; 16 h): ≤ 3 µg/mL
CN(C)c1cc(NC(=O)CNC(C)(C)C)c(O)c2c1C[C@H]1C[C@H]3[C@H](N(C)C)C(O)=C(C(N)=O)C(=O)[C@@]3(O)C(O)=C1C2=O  MIC (157E): < 0.06 µg/mL
O=[N+]([O-])c1ccc(O)c2ncccc12  MIC (broth dilution; ATCC49619): 8 µg/mL (≈ 42.1 µM)
CN(C)[C@@H]1C(O)=C(C(N)=O)C(=O)[C@@]2(O)C(O)=C3C(=O)c4c(cc5ccc(-c6ccccc6)cc5c4O)C[C@H]3C[C@@H]12  MIC (broth dilution; ATCC49619): 32 µg/mL (≈ 59.2 µM)
O=C1NC(=S)S/C1=C\c1ccc(-c2ccc(N(c3ccccc3)c3ccccc3)cc2)c2ccccc12  MIC (broth dilution; ATCC49619): 1000 µg/mL (≈ 1940 µM)
C[C@@H](O)[C@H]1C(=O)N2C(C(=O)O)=C(S[C@@H]3CN[C@H](C(=O)N(C)C)C3)[C@H](C)[C@H]12  MIC (broth dilution; ATCC49619): 0.25 µg/mL (≈ 0.652 µM)
O=C1NC(=S)S/C1=C\c1ccc(-c2ccc(N(c3ccccc3)c3ccccc3)cc2)cc1  MIC (broth dilution; ATCC49619): 1000 µg/mL (≈ 2150 µM)
CN(C)[C@@H]1C(O)=C(C(N)=O)C(=O)[C@@]2(O)C(O)=C3C(=O)c4c(cc5ccc(CN6CC(C#N)C6)cc5c4O)C[C@H]3C[C@@H]12  MIC (broth dilution; ATCC49619): 0.5 µg/mL (≈ 0.895 µM)
O=c1[nH]cc(F)c(=O)[nH]1  MIC (broth dilution; 24 h): 0.125 µg/mL (≈ 0.961 µM)
